Columns and labels:
[1] = tested on: IL-6 in LPS-induced RAW 264.7 cells; assay: In vitro anti-inflammatory effect: IL-6; assay type: cell-based, Mouse; conditions: 25 μg/mL, LPS 1 μg/mL, 24 h
In short: (§1)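 RAW 264.7 mouse macrophages grown in RPMI-1640 with 10% FBS at 37°C, 5% CO2, seeded at 2 × 10^5 cells/well. Cells were exposed to LPS (1 μg/mL) with or without test formulation for 24 h; medium-only and LPS-only wells served as control and model. Supernatants were cleared at 10,000 rpm, 4°C. TNF-α, IL-6 and NO were measured by ELISA kits; mean ± SD, n = 3.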

[2] = tested on: Caco-2 cells; assay: Cellular uptake in Caco-2 cells; assay type: cell-based; conditions: Caco-2, 20 μg/mL, 1, 2 and 4 h
[3] = In vitro release study by dialysis bag method; assay type: physicochemical; conditions: solution formulation, water with 1% Tween 80, 37°C
In short: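 Test compound was dissolved in water/ethanol/PEG400 (20/40/40, v/v/v). Samples equivalent to 10 mg were sealed in dialysis bags (MWCO ~14,000) and dialysed against 100 mL purified water containing 1% Tween 80 at 37°C. Medium aliquots were taken at set times and replaced with fresh medium, diluted with methanol and assayed by HPLC. Cumulative release percentage was plotted against time.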

[4] = tested on: NO in LPS-induced RAW 264.7 cells; assay: In vitro anti-inflammatory effect: NO; assay type: cell-based, Mouse; conditions: 25 μg/mL, LPS 1 μg/mL, 24 h
In short: as §1

[5] = Oral bioavailability / pharmacokinetic study in rats; assay type: in vivo, Sprague-Dawley (SD) rats; conditions: Sprague-Dawley, rat, plasma, iv, 8 mg/kg
In short: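 Sprague-Dawley rats (220 ± 20 g, n = 5) were fasted overnight with water allowed, then given test compound solution i.v. at 8 mg/kg. Tail-vein blood was drawn into heparinised tubes at 0.133–12 h. Plasma was extracted with acetonitrile, dried at 30°C, reconstituted in 50% acetonitrile and run on UPLC-QTOF/MS (0.1% formic acid water/acetonitrile gradient). Parameters came from noncompartmental analysis.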

[6] = tested on: TNF-α in LPS-induced RAW 264.7 cells; assay: In vitro anti-inflammatory effect: TNF-α; assay type: cell-based, Mouse; conditions: 25 μg/mL, LPS 1 μg/mL, 24 h
In short: as §1

Oc1ccc(/C=C/c2cc(O)cc(O)c2)cc1 [Free RES, Resveratrol]
Effect on IL-6 compared to the LPS model [1]: substantially suppressed | Cellular uptake (intracellular RES concentration) [2]: rapid cellular uptake relative to RES-NPs | In vitro release [3]: released completely in a very short time | Effect on NO compared to the LPS model [4]: substantially suppressed | AUC(0-t) [5]: 902 ± 33.7 ng·h/mL | Cmax [5]: 974 ± 302 ng/mL | MRT inf [5]: 5.27 ± 0.931 h | Tmax [5]: 7.98 ± 3.24 min | Effect on TNF-α compared to the LPS model [6]: substantially suppressed
